BindingDB's records for doi:10.1021/jm500521n (Saarland University, 2014)

These molecules were tested against T1, Nitric oxide synthase, inducible (Mus musculus, UniProt P29477) (assay: Inhibition of iNOS induction in mouse RAW264.7 cells assessed as NO production).
T1 sequence (P29477 whole entry): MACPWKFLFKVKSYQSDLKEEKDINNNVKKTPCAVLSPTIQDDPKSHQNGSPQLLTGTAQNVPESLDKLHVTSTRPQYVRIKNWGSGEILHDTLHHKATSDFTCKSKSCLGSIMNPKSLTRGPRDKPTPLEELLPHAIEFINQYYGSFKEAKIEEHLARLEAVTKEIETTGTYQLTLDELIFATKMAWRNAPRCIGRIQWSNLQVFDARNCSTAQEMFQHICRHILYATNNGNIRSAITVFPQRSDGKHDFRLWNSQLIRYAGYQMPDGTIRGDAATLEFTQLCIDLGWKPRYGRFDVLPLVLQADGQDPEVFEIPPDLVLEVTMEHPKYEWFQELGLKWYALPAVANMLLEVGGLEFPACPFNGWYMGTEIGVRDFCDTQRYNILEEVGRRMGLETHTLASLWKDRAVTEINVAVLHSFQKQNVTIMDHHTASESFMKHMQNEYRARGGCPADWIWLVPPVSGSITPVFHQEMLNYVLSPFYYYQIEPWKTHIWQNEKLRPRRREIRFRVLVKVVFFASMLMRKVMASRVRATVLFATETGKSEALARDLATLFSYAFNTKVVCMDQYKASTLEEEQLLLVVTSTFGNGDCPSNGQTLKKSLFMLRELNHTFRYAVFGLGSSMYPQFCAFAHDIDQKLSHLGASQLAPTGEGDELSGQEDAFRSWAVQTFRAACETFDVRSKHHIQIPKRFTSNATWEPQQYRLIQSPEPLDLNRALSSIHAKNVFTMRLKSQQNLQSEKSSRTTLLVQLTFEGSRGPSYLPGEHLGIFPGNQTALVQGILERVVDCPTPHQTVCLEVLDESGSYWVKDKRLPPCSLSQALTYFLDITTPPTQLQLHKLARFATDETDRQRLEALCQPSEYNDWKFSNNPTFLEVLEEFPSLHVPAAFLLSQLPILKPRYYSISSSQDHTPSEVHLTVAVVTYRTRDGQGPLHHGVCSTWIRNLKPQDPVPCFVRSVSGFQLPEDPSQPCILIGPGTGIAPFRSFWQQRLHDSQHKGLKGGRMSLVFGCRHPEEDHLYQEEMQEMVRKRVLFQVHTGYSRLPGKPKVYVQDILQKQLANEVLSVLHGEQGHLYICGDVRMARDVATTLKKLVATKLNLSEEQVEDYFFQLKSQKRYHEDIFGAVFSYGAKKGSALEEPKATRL
In short: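 RAW 264.7 cells seeded at 8 × 10⁴ per well in DMEM/10% FBS and grown 2 days. Then exposed to LPS with compound or DMSO for 20 h. Supernatant nitrite measured by Griess reaction (sulfanilamide/NED) at 550 nm minus 620 nm background, quantified against a sodium nitrite standard curve. At least four experiments in triplicate.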

Structure (SMILES) | IC50 [µM]
CC(C)(C)C1=NN(c2cccc(Cl)c2)C(c2ccc(F)c(O)c2)C1 (stereo not given) | 4.6
CC(C)(C)C1=NN(c2ccc(Cl)cc2)C(c2ccc(O)cc2)C1 (stereo not given) | 7.5
Oc1ccc(C2CC(c3cccs3)=NN2c2ccc(Br)cc2)cc1 (stereo not given) | 3.4

The next molecules have a lower IC50 than those just listed; values first:

IC50 [µM] | Structure (SMILES)
0.8 | COc1cc(C=CC(=O)CC(=O)C=Cc2ccc(O)c(OC)c2)ccc1O
2.4 | Oc1ccc(C2CC(c3cccs3)=NN2c2ccc(C(F)(F)F)cc2)cc1 (stereo not given)
